Assay [1] deals with truly truncated H6:GFP: loop:s11. In words: Spontaneous dark reassembly with s11. The format is binding. The following applies: 4 μM protein, 20 μM s11, dark. The method in brief: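 Truncated protein made from intact GFP carrying a sacrificial loop: loop cut by proteolysis, then strand 11 stripped off in 6M Guanidinium-HCl. Protein separated from s11 peptide by size exclusion, refolded by rapid dilution into non-denaturing buffer, then thermally relaxed. 4 µM protein mixed with 20 µM s11 peptide without irradiation. Reassembly followed over time; second-order k reported in M-1s-1.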

The subject of another assay is s10• H6:GFP: loop:s11. The assay can be described thus: Displacement of bound s10 by excess s11. In kind it is binding. The following applies: excess s11 added to isolated complex; data not shown.
The next assay relates to H6:GFP: loop:s11. The following applies: His-tag retained, cited from earlier work.
The next assay relates to H6:GFP: loop:s11•s11. The note with it: excess replacement peptide s11^222Q; cited from earlier work.
In the next assay the test system is H6:s10:loop:GFP. The following applies: cited from earlier work.
For a further assay, the system named is s10• H6:s10:loop:GFP. The following applies: dark; cited from earlier work.

“Also recorded” adds a separate entry of the source. Where two headings read alike, the source gives them in different places.

Consider HMVLLEFVTAA [s11], for which the “rate constant k of spontaneous reassembly with s11 in the dark” value in assay [1] is on record as 1.2 × 10^0 M^−1 s^−1. In the assay with s10• H6:GFP: loop:s11, the “displacement of bound s10” value was “able to displace the bound s10, and light accelerates this process”. The “binding of s11 in the dark” value with H6:GFP: loop:s11 (listed as native peptide) is “unable to displace the H6 slotted into this groove until it is vacated following light activation”; in the assay with H6:GFP: loop:s11, “unable to bind s11 in the dark; also recorded: does not rebind added synthetic strand 11 (s11) spontaneously in the dark”. The “spontaneous off-rate of strand 11” value in the assay on H6:GFP: loop:s11•s11 is recorded as “effectively zero”.

Take NHYLSTQSVLS [s10]: the “reassembly with s10 in the dark” value with H6:s10:loop:GFP is reported as “readily reassembles”. In the assay with s10• H6:s10:loop:GFP, the “spontaneous off-rate of strand 10” value is “very slow”.

Source of the values: article PMC5815829 (Journal of the American Chemical Society, 2017).
